Experimental data as given in ChEMBL document CHEMBL3045565, “Microwave synthesis, characterization and bio-efficacy evaluation of novel chalcone based 6-carbethoxy-2-cyclohexen-1-one and 2H-indazol-3-ol derivatives” (Eur J Med Chem, 2013).
Converted amounts (≈) assume the structure as drawn.

test system: Radical scavenging activity; test: Antioxidant activity assessed as DPPH free radical scavenging activity at 300 ug/mL after 20 min by UV-Vis spectrophotometric analysis; assay type: functional; conditions: not given
How it was run: (§1)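 DPPH radical scavenging: samples were held at room temperature for 20 min in the dark, and absorbance was read at 517 nm. The control contained DMSO without compound, and methanol was used for baseline correction. Scavenging percentage was calculated from the absorbances.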

SMILES | Activity [%]
COc1ccc(C2=Cc3n[nH]c(O)c3C(c3ccc(OC)c(OC)c3)C2)cc1 (stereo not drawn) | 90.4
COc1ccc(C2CC(c3ccccc3)=Cc3n[nH]c(O)c32)cc1OC (stereo not drawn) | 91.9
COc1ccc(C2CC(c3ccccc3)=Cc3n[nH]c(O)c32)cc1 (stereo not drawn) | 89.7

test system: Radical scavenging activity; test: Antioxidant activity assessed as DPPH free radical scavenging activity at 400 ug/mL after 20 min by UV-Vis spectrophotometric analysis; assay type: functional; conditions: not given; how it was run: as §1

SMILES | Activity [%]
COc1ccc(C2=Cc3n[nH]c(O)c3C(c3ccc(OC)c(OC)c3)C2)cc1 (stereo not drawn) | 90.5
COc1ccc(C2CC(c3ccccc3)=Cc3n[nH]c(O)c32)cc1OC (stereo not drawn) | 90.5
COc1ccc(C2CC(c3ccccc3)=Cc3n[nH]c(O)c32)cc1 (stereo not drawn) | 88.9

test system: Radical scavenging activity; test: Antioxidant activity assessed as DPPH free radical scavenging activity at 10 ug/mL after 20 min by UV-Vis spectrophotometric analysis; assay type: functional; conditions: not given; how it was run: as §1

SMILES | Activity [%]
COc1ccc(C2=Cc3n[nH]c(O)c3C(c3ccc(OC)c(OC)c3)C2)cc1 (stereo not drawn) | 17.7
COc1ccc(C2CC(c3ccccc3)=Cc3n[nH]c(O)c32)cc1OC (stereo not drawn) | 18.1
COc1ccc(C2CC(c3ccccc3)=Cc3n[nH]c(O)c32)cc1 (stereo not drawn) | 16.8

test system: Radical scavenging activity; test: Antioxidant activity assessed as DPPH free radical scavenging activity at 200 ug/mL after 20 min by UV-Vis spectrophotometric analysis; assay type: functional; conditions: not given; how it was run: as §1

SMILES | Activity [%]
COc1ccc(C2=Cc3n[nH]c(O)c3C(c3ccc(OC)c(OC)c3)C2)cc1 (stereo not drawn) | 92.1
COc1ccc(C2CC(c3ccccc3)=Cc3n[nH]c(O)c32)cc1OC (stereo not drawn) | 91.9
COc1ccc(C2CC(c3ccccc3)=Cc3n[nH]c(O)c32)cc1 (stereo not drawn) | 91.8

test system: Radical scavenging activity; test: Antioxidant activity assessed as DPPH free radical scavenging activity at 80 ug/mL after 20 min by UV-Vis spectrophotometric analysis; assay type: functional; conditions: not given; how it was run: as §1

SMILES | Activity [%]
COc1ccc(C2=Cc3n[nH]c(O)c3C(c3ccc(OC)c(OC)c3)C2)cc1 (stereo not drawn) | 90
COc1ccc(C2CC(c3ccccc3)=Cc3n[nH]c(O)c32)cc1OC (stereo not drawn) | 90.9
COc1ccc(C2CC(c3ccccc3)=Cc3n[nH]c(O)c32)cc1 (stereo not drawn) | 88.4

test system: Pseudomonas aeruginosa; test: Antibacterial activity against Pseudomonas aeruginosa MTCC 2581 assessed as growth inhibition at 100 ug/disk after 24 hr by disk diffusion method; assay type: functional; conditions: MTCC 2581, 24 h, read-out: DIZ
How it was run: (§2)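 Disk diffusion on nutrient agar. Strains kept on NA slants at 37 °C and subcultured in nutrient broth before testing. A log-phase culture was spread on solidified medium, and sterile disks were loaded with compound from DMSO stock. DMSO served as control, with commercial antibiotics for reference. Plates ran 24 h at 37 °C, and inhibition zones (mm) were read in quadruplicate.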

SMILES | zone of inhibition at 100 µg/disc [mm]
COc1ccc(C2=Cc3n[nH]c(O)c3C(c3ccc(OC)c(OC)c3)C2)cc1 (stereo not drawn) | 0
COc1ccc(C2CC(c3ccccc3)=Cc3n[nH]c(O)c32)cc1OC (stereo not drawn) | 5
COc1ccc(C2CC(c3ccccc3)=Cc3n[nH]c(O)c32)cc1 (stereo not drawn) | 0

test system: Radical scavenging activity; test: Antioxidant activity assessed as DPPH free radical scavenging activity after 20 min by UV-Vis spectrophotometric analysis; assay type: functional; set-up: concentration or dose not given beside the values; conditions: not given; how it was run: as §1

SMILES | Activity [%] | IC50 [µg/mL]
COc1ccc(C2=Cc3n[nH]c(O)c3C(c3ccc(OC)c(OC)c3)C2)cc1 (stereo not drawn) | 65.3 | 23.94 (≈ 63.3 µM)
COc1ccc(C2CC(c3ccccc3)=Cc3n[nH]c(O)c32)cc1OC (stereo not drawn) | 69.9 | 21.98 (≈ 63.1 µM)
COc1ccc(C2CC(c3ccccc3)=Cc3n[nH]c(O)c32)cc1 (stereo not drawn) | 50.2 | 29.62 (≈ 93 µM)

test system: Bacillus thuringiensis; test: Antibacterial activity against Bacillus thuringiensis MTCC 6941 assessed as growth inhibition at 100 ug/disk after 24 hr by disk diffusion method; assay type: functional; conditions: MTCC 6941, 24 h, read-out: DIZ; how it was run: as §2

SMILES | zone of inhibition at 100 µg/disc [mm]
COc1ccc(C2=Cc3n[nH]c(O)c3C(c3ccc(OC)c(OC)c3)C2)cc1 (stereo not drawn) | 0
COc1ccc(C2CC(c3ccccc3)=Cc3n[nH]c(O)c32)cc1OC (stereo not drawn) | 0
COc1ccc(C2CC(c3ccccc3)=Cc3n[nH]c(O)c32)cc1 (stereo not drawn) | 0

test system: Radical scavenging activity; test: Antioxidant activity assessed as DPPH free radical scavenging activity at 40 ug/mL after 20 min by UV-Vis spectrophotometric analysis; assay type: functional; conditions: not given; how it was run: as §1

SMILES | Activity [%]
COc1ccc(C2=Cc3n[nH]c(O)c3C(c3ccc(OC)c(OC)c3)C2)cc1 (stereo not drawn) | 65.3
COc1ccc(C2CC(c3ccccc3)=Cc3n[nH]c(O)c32)cc1OC (stereo not drawn) | 69.9
COc1ccc(C2CC(c3ccccc3)=Cc3n[nH]c(O)c32)cc1 (stereo not drawn) | 50.3

test system: Radical scavenging activity; test: Antioxidant activity assessed as DPPH free radical scavenging activity at 20 ug/mL after 20 min by UV-Vis spectrophotometric analysis; assay type: functional; conditions: not given; how it was run: as §1

SMILES | Activity [%]
COc1ccc(C2=Cc3n[nH]c(O)c3C(c3ccc(OC)c(OC)c3)C2)cc1 (stereo not drawn) | 29.2
COc1ccc(C2CC(c3ccccc3)=Cc3n[nH]c(O)c32)cc1OC (stereo not drawn) | 30.2
COc1ccc(C2CC(c3ccccc3)=Cc3n[nH]c(O)c32)cc1 (stereo not drawn) | 30.6

test system: Xanthomonas oryzae; test: Antibacterial activity against Xanthomonas oryzae ITCC B-47 assessed as as growth inhibition at 100 ug/disk after 24 hr by disk diffusion method; assay type: functional; conditions: ITCC B-47, 24 h, read-out: DIZ

SMILES | zone of inhibition at 100 µg/disc [mm]
COc1ccc(C2=Cc3n[nH]c(O)c3C(c3ccc(OC)c(OC)c3)C2)cc1 (stereo not drawn) | 0
COc1ccc(C2CC(c3ccccc3)=Cc3n[nH]c(O)c32)cc1OC (stereo not drawn) | 0
COc1ccc(C2CC(c3ccccc3)=Cc3n[nH]c(O)c32)cc1 (stereo not drawn) | 0

test system: Klebsiella pneumoniae; test: Antibacterial activity against Klebsiella pneumoniae MTCC 7028 assessed as growth inhibition at 100 ug/disk after 24 hr by disk diffusion method; assay type: functional; conditions: MTCC 7028, 24 h, read-out: DIZ; how it was run: as §2

SMILES | zone of inhibition at 100 µg/disc [mm]
COc1ccc(C2=Cc3n[nH]c(O)c3C(c3ccc(OC)c(OC)c3)C2)cc1 (stereo not drawn) | 0
COc1ccc(C2CC(c3ccccc3)=Cc3n[nH]c(O)c32)cc1OC (stereo not drawn) | 0
COc1ccc(C2CC(c3ccccc3)=Cc3n[nH]c(O)c32)cc1 (stereo not drawn) | 0

test system: Rhizoctonia solani; test: Antifungal activity against Rhizoctonia solani ITCC 5563 by food poisoning method; assay type: functional; conditions: not given
How it was run: (§3)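 Poisoned food technique on PDA at several concentrations. A 5 mm mycelial plug from the growing edge of a 2-week-old colony was placed inoculum-side down at the plate centre. Plates incubated at 27 °C until control growth was nearly complete. Colony diameter measured, percent inhibition calculated against control, LC50 derived. Four replicates per treatment.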

SMILES | LC50 [µg/mL]
COc1ccc(C2=Cc3n[nH]c(O)c3C(c3ccc(OC)c(OC)c3)C2)cc1 (stereo not drawn) | 1030 (≈ 2730 µM)
COc1ccc(C2CC(c3ccccc3)=Cc3n[nH]c(O)c32)cc1OC (stereo not drawn) | 696 (≈ 2000 µM)
COc1ccc(C2CC(c3ccccc3)=Cc3n[nH]c(O)c32)cc1 (stereo not drawn) | 718 (≈ 2260 µM)

test system: Athelia rolfsii; test: Antifungal activity against Athelia rolfsii ITCC 6181 by food poisoning method; assay type: functional; conditions: Agroathelia rolfsii; how it was run: as §3

SMILES | LC50 [µg/mL]
COc1ccc(C2=Cc3n[nH]c(O)c3C(c3ccc(OC)c(OC)c3)C2)cc1 (stereo not drawn) | 1240 (≈ 3280 µM)
COc1ccc(C2CC(c3ccccc3)=Cc3n[nH]c(O)c32)cc1OC (stereo not drawn) | 817 (≈ 2340 µM)
COc1ccc(C2CC(c3ccccc3)=Cc3n[nH]c(O)c32)cc1 (stereo not drawn) | 713 (≈ 2240 µM)

test system: Radical scavenging activity; test: Antioxidant activity assessed as DPPH free radical scavenging activity at 100 ug/mL after 20 min by UV-Vis spectrophotometric analysis; assay type: functional; conditions: not given; how it was run: as §1

SMILES | Activity [%]
COc1ccc(C2=Cc3n[nH]c(O)c3C(c3ccc(OC)c(OC)c3)C2)cc1 (stereo not drawn) | 91.4
COc1ccc(C2CC(c3ccccc3)=Cc3n[nH]c(O)c32)cc1OC (stereo not drawn) | 91.8
COc1ccc(C2CC(c3ccccc3)=Cc3n[nH]c(O)c32)cc1 (stereo not drawn) | 89

test system: Radical scavenging activity; test: Antioxidant activity assessed as DPPH free radical scavenging activity at 500 ug/mL after 20 min by UV-Vis spectrophotometric analysis; assay type: functional; conditions: not given; how it was run: as §1

SMILES | Activity [%]
COc1ccc(C2=Cc3n[nH]c(O)c3C(c3ccc(OC)c(OC)c3)C2)cc1 (stereo not drawn) | 90.8
COc1ccc(C2CC(c3ccccc3)=Cc3n[nH]c(O)c32)cc1OC (stereo not drawn) | 90.8
COc1ccc(C2CC(c3ccccc3)=Cc3n[nH]c(O)c32)cc1 (stereo not drawn) | 90.2

test system: Staphylococcus aureus; test: Antibacterial activity against Staphylococcus aureus MTCC 3160 assessed as growth inhibition at 100 ug/disk after 24 hr by disk diffusion method; assay type: functional; conditions: MTCC 3160, 24 h, read-out: DIZ; how it was run: as §2

SMILES | zone of inhibition at 100 µg/disc [mm]
COc1ccc(C2=Cc3n[nH]c(O)c3C(c3ccc(OC)c(OC)c3)C2)cc1 (stereo not drawn) | 0
COc1ccc(C2CC(c3ccccc3)=Cc3n[nH]c(O)c32)cc1OC (stereo not drawn) | 0
COc1ccc(C2CC(c3ccccc3)=Cc3n[nH]c(O)c32)cc1 (stereo not drawn) | 0

test system: Radical scavenging activity; test: Antioxidant activity assessed as DPPH free radical scavenging activity at 60 ug/mL after 20 min by UV-Vis spectrophotometric analysis; assay type: functional; conditions: not given; how it was run: as §1

SMILES | Activity [%]
COc1ccc(C2=Cc3n[nH]c(O)c3C(c3ccc(OC)c(OC)c3)C2)cc1 (stereo not drawn) | 85.8
COc1ccc(C2CC(c3ccccc3)=Cc3n[nH]c(O)c32)cc1OC (stereo not drawn) | 87.6
COc1ccc(C2CC(c3ccccc3)=Cc3n[nH]c(O)c32)cc1 (stereo not drawn) | 79.7

test system: Dickeya chrysanthemi; test: Antibacterial activity against Erwinia chrysanthemi ITCC B-40 assessed as as growth inhibition at 100 ug/disk after 24 hr by disk diffusion method; assay type: functional; conditions: ITCC B-40, 24 h, read-out: DIZ; how it was run: as §2

SMILES | zone of inhibition at 100 µg/disc [mm]
COc1ccc(C2=Cc3n[nH]c(O)c3C(c3ccc(OC)c(OC)c3)C2)cc1 (stereo not drawn) | 0
COc1ccc(C2CC(c3ccccc3)=Cc3n[nH]c(O)c32)cc1OC (stereo not drawn) | 0
COc1ccc(C2CC(c3ccccc3)=Cc3n[nH]c(O)c32)cc1 (stereo not drawn) | 0

test system: Bacillus pumilus; test: Antibacterial activity against Bacillus pumilus MTCC 2466 assessed as growth inhibition at 100 ug/disk after 24 hr by disk diffusion method; assay type: functional; conditions: MTCC 2466, 24 h, read-out: DIZ; how it was run: as §2

SMILES | zone of inhibition at 100 µg/disc [mm]
COc1ccc(C2=Cc3n[nH]c(O)c3C(c3ccc(OC)c(OC)c3)C2)cc1 (stereo not drawn) | 0
COc1ccc(C2CC(c3ccccc3)=Cc3n[nH]c(O)c32)cc1OC (stereo not drawn) | 0
COc1ccc(C2CC(c3ccccc3)=Cc3n[nH]c(O)c32)cc1 (stereo not drawn) | 0
